Measurements collected from several papers.
Each line is one published result; the experiments were not run side by side.
Observed: enzyme activity
Action: inhibitor
SRC: Proto-oncogene tyrosine-protein kinase Src (SRC, Homo sapiens, UniProt P12931)
SRC T341M: Proto-oncogene tyrosine-protein kinase Src (SRC, Homo sapiens, UniProt P12931, T341M)

| SMILES | target | technique | tested at | remaining activity |
| --- | --- | --- | --- | --- |
| FC(F)c1nc2ccccc2n1-c1nc(N2CCOCC2)nc(N2CCOCC2)n1 | SRC | – | 10 µM | 104% |
| Nc1ncnc2occ(-c3ccc(NC(=O)Nc4cc(C(F)(F)F)ccc4F)cc3)c12 | SRC | – | 20 µM | 0.2% |
| COc1cc(Nc2cnc(C#N)c(O[C@H](C)CN(C)C)n2)ncc1-c1cnn(C)c1 | SRC | radiometric | 1 µM | 81% |
| O=c1cc(-c2cccc3c2Sc2ccccc2S3)oc(N2CCOCC2)c1 | SRC | – | 0.5 µM | 106% |
| Cc1ccc(C(=O)Nc2ccc(CN3CCN(C)CC3)c(C(F)(F)F)c2)cc1C#Cc1cnc2cccnn12 | SRC | – | 23.5 nM | 12% |
| Cc1ccc(NC(=O)c2ccc(C)c(C(F)(F)F)c2)cc1C#Cc1nn(C2CCC(O)CC2)c2ncnc(N)c12 (stereo not drawn) | SRC T341M | – | 10 µM | 20% |
| Cc1sc(C(=O)NC2COC2)cc1-n1cc(NC(=O)Nc2c(F)cccc2Cl)cn1 | SRC | – | 10 µM | 96.6% |
| CC(C)(C)c1nc2c(s1)c1nc(N)ncc1c1ccc(NS(=O)(=O)c3c(F)cccc3F)c(F)c12 | SRC | radiometric | 1 µM | 89% |
| Nc1nc(Nc2ccccc2)sc1C(=O)c1c(F)cccc1F | SRC | – | 10 µM | 47% |
| Cc1[nH]c(/C=C2\C(=O)Nc3ccc(F)cc32)c(C)c1C(=O)N[C@H]1CCN(C(=O)N(C)C)C1 | SRC | – | 1 µM | 89% |
| CC(C)(C)C(=O)c1sc(NC2CCCCC2)nc1N | SRC | – | 10 µM | 99% |
| CCCOc1ccc(OC)c(F)c1C(=O)c1ccc(C(=O)N[C@@H]2CNC[C@H]2NC(=O)c2ccc3[nH]ncc3c2)cc1 | SRC T341M | – | 10 µM | 53% |
